According to PubChem BioAssay AID588392 (Broad Institute, 2011):
Where “and” joins values, the source holds several entries; their conditions need not be identical. Identical values can stand only once.

Target: Scavenger receptor class B member 1 (Mus musculus) (UniProt Q61009)
Experiment: SR-BI-mediated DiI-HDL uptake inhibitors, dose response, ldlA[mSR-BI] CHO cells, powder samples, set 2 (AID 588392)
Details: DiI-HDL uptake fluorescence, 3 h
In short: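 System: ldlA[mSR-BI] CHO cells, LDL receptor-deficient, overexpressing murine SR-BI; Probe or stimulus: DiI-labeled HDL, 10 µg/mL final; Doses: compounds delivered by pin transfer; Schedule: overnight plating, 3 h uptake at 37 °C; Measured by: DiI fluorescence, ex 550/em 595 nm, bottom read; Evaluation: HDL uptake from DiI signal, decrease indicating inhibition.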

Sequence of Scavenger receptor class B member 1 (Mus musculus) (Q61009 whole entry, looked up): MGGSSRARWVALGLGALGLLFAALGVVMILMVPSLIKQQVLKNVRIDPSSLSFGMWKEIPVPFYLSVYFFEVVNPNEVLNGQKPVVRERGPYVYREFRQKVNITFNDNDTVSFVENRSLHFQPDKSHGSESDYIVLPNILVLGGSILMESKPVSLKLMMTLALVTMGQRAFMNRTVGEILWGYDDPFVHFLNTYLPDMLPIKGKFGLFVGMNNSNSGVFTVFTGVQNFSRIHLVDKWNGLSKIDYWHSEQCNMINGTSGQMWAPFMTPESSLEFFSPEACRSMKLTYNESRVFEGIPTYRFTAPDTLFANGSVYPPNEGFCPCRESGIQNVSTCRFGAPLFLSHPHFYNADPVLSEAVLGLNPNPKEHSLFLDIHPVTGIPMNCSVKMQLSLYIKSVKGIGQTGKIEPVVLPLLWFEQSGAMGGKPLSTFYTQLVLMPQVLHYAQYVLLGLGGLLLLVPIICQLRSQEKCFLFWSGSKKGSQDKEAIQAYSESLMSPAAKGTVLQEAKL

Row | AC50 | SMILES
1 | 18900 nM | CCC(=O)N1CCc2cc(-c3coc(NC(=O)c4ccco4)n3)ccc21
2 | 493 nM | Cc1ccc(-c2nnn(CC(=O)N(C3CCCCC3)C(C)C(=O)NC3CCCC3)n2)cc1 (centres undefined)
3 | 39.9 nM | CCC(=O)N1CCc2cc(-c3csc(NC(=O)c4cccc(OC)c4)n3)ccc21
4 | 24.3 nM | CC(C(=O)NC1CCCC1)N(C(=O)Cn1nnc(-c2ccc3c(c2)OCO3)n1)C1CCCCC1 (centres undefined)
5 | 125 nM | CC(C(=O)NC1CCCC1)N(C(=O)Cn1nnc(-c2ccc(F)cc2)n1)C1CCCCC1 (centres undefined)
6 | 44.7 nM | O=C(Nc1nc(-c2ccc3c(c2)CCN3)cs1)c1ccco1
7 | 12.6 nM | O=C(CN(C(=O)Cn1nnc(-c2ccc3c(c2)OCO3)n1)C1CCCCC1)NC1CCCC1
8 | 6840 nM | COC(=O)N1CCc2cc(-c3csc(NC(=O)c4ccco4)n3)ccc21
9 | 20000 nM | CCC(=O)N1CCc2cc(-c3coc(N)n3)ccc21
10 | 8.98 nM | COc1ccc(-c2nnn(CC(=O)N(CC(=O)NC3CCCC3)C3CCCCC3)n2)cc1OC
11 | 15.4 nM | COc1ccc(-c2cc(CC(=O)N(C3CCCCC3)C(C)C(=O)NC3CCCC3)no2)cc1OC (centres undefined)
12 | 40.8 nM | CCC(=O)N1CCc2cc(-c3csc(NC(=O)c4cccc(OC(F)(F)F)c4)n3)ccc21
13 | 3810 nM | CC(C(=O)NC1CCCC1)N(C(=O)Cn1nnc(-c2ccccc2Cl)n1)C1CCCCC1 (centres undefined)
14 | 81 nM and 268 nM | C[C@@H]1CN([C@H](C)CO)C(=O)c2cc(NC(=O)Cc3cn(C)c4ccccc34)ccc2O[C@H]1CN(C)S(=O)(=O)c1ccc(Cl)cc1
15 | 275 nM | CC(C(=O)NC1CCCC1)N(C(=O)Cn1nnc(-c2ccc(Cl)cc2)n1)C1CCCCC1 (centres undefined)
16 | 72.5 nM | COc1ccc(-c2nnn(CC(=O)N(C3CCCCC3)C(C)C(=O)NC3CCCC3)n2)cc1OC (centres undefined)
17 | 4.33 nM | CCC(=O)N1CCc2cc(-c3csc(NC(=O)c4cc(OC)cc(OC)c4)n3)ccc21
18 | 379 nM | CC(C(=O)NC1CCCC1)N(C(=O)Cn1nnc(-c2cccc(F)c2)n1)C1CCCCC1 (centres undefined)
19 | 10100 nM | CCC(=O)N1CCc2cc(-c3cnc(NC(=O)c4ccco4)[nH]3)ccc21
20 | 617 nM | CC(C(=O)NC1CCCC1)N(C(=O)Cn1nnc(-c2ccccc2F)n1)C1CCCCC1 (centres undefined)
21 | 7.1 nM | CCCCCCC1CCC/C1=N\NC(N)=S (centres undefined)
22 | 180 nM | COc1cccc(-c2nnn(CC(=O)N(C3CCCCC3)C(C)C(=O)NC3CCCC3)n2)c1 (centres undefined)
23 | 38 nM | CCC(=O)N1CCc2cc(-c3csc(NC(=O)c4ccc(F)c(OC)c4)n3)ccc21
24 | 186 nM | O=C(Nc1nc(-c2ccc3c(c2)CCN3C(=O)C2CC2)cs1)c1ccco1
25 | 53.7 nM | CCC(=O)N1CCc2cc(-c3csc(NC(=O)c4ccco4)n3)ccc21
26 | 528 nM | CCC(=O)N1CCc2cc(-c3csc(NC(=O)c4cccc(OC)n4)n3)ccc21
27 | 1700 nM | CCC(=O)N1CCc2cc(-c3cnc(NC(C)=O)[nH]3)ccc21
28 | 238 nM | CC(C)C(=O)N1CCc2cc(-c3csc(NC(=O)c4ccco4)n3)ccc21
29 | 386 nM | CS(=O)(=O)N1CCc2cc(-c3csc(NC(=O)c4ccco4)n3)ccc21
